Experiment [1] concerns EGFR tyrosine phosphorylation. Nature of the experiment: EGFR tyrosine phosphorylation. The format is cell-based, human.
Experiment [2] deals with T1, BRS-3 (Homo sapiens, UniProt P32247).
T1 sequence (P32247 1-399): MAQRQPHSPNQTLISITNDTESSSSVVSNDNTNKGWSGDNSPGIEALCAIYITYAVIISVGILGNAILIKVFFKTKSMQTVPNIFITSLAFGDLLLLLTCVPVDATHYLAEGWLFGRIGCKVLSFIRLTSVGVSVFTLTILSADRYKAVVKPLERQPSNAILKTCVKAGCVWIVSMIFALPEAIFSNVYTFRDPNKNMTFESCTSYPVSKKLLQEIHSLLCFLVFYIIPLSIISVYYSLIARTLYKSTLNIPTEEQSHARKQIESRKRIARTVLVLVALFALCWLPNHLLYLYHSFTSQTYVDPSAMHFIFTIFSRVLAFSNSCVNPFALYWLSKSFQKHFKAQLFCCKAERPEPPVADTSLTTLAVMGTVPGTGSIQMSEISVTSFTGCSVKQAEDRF
The settings on record: cited from earlier work.

Experiment [3] concerns NCI-H1299-BRS-3 cells. Kind of experiment: Clonogenic assay. Format: cell-based, human. The settings on record: for Colony number: addition 10 nM, mean ± S.D., no addition 40 ± 6; for Effect on NCI-H1299-BRS-3 cellular proliferation: unpublished.
The test system of experiment [4] is Balb/3T3-BRS-3 cells. Kind of experiment: MTT proliferation assay. The format is cell-based.
Experiment [5] addresses T1, BRS-3. Nature of the experiment: Inhibition of specific 125I-BA1 binding to NCI-H1299-BRS-3 cells.
Experiment [6] has as its system Balb/3T3 cells. Nature of the experiment: MTT proliferation assay, control cells. Format: cell-based. Conditions: 30 μg/ml, 16 hours, mean ± S.E. The procedure, abridged: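 Parental Balb/3T3 cells lacking BRS-3 were maintained in DMEM with 10% FBS. They were seeded at 10⁴/well in serum-free SIT medium (RPMI-1640 with selenite, insulin and transferrin) and exposed for 16 h to test compound at 10 nM or 30 μg/ml. MTT was then added for 3 h, formazan was dissolved in DMSO, and OD was read at 570 nm. Growth is given as % of control, mean ± S.E.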
On the technique in general: Tetrazolium dyes change colour on reduction, which living cells bring about.

Experiment [7] relates to ERK tyrosine phosphorylation. Kind of experiment: ERK tyrosine phosphorylation. Format: cell-based, human. Conditions: concentration not given.
Experiment [8] relates to BB1R. Conditions: read-out: IC50, binding to BB1R; transfected Balb 3T3 cells; cited from earlier work.
The subject of experiment [9] is BB2R. The settings on record: cited from earlier work.
The mark [10] stands for this setting: concentration not given, data not shown / unpublished.
[11] abbreviates: read-out: IC50, binding to BB2R, transfected Balb 3T3 cells.
Where [12] appears, read: read-out: IC50, binding to BRS-3, transfected Balb 3T3 cells.

pIC50: −log10 of the molar value. Like-named read-outs stand apart in the source and are kept apart here. Marks after values point to notes of the source that are not given here. Numbered stars: 1 amine (or outer) side, 2 acyl side, 3 side chain; on linkers, the order of the positions; unused ones are H or OH. Square brackets hold non-standard residues; d marks the D form. Peptide text beside a SMILES is read from it. * marks the point of attachment. dProψ(CH2NH)PheNH2 = NC(=O)[C@H](Cc1ccccc1)NC[C@H]1CCCN1*; X1 = O=C(C[C@@H](N[*:1])c1ccc(Cl)cc1)[*:2]; Hydrocinnamoyl = O=C(CCc1ccccc1)*; NHPhenethyl = c1ccc(CCN*)cc1; Nle = CCCC[C@H](N)C(=O)O; PhAc = O=C(Cc1ccccc1)*

Turning to `c1ccc2c(c1)[I+]c1ccccc1-2` [DPI, diphenylene iodonium], the “Inhibition of the increase in EGFR tyrosine phosphorylation caused by BA1” value (from here on “Inhibition of the increase”) in [1] (15 μM, 100 nM BA1) is on record as “inhibited”.
Regarding `C[C@H](NC(=O)Cc1ccccc1)C(=O)N[C@H](Cc1c[nH]c2ccccc12)C(=O)NCCc1ccccc1` [16a] (PhAc-Ala-[dW]-NHPhenethyl), the pIC50 in experiment [2] (read-out: IC50, binding to human BRS-3) is 5.50.
As to `CSCC[C@H](NC(=O)[C@H](CC(C)C)NC(=O)[C@H](Cc1c[nH]cn1)NC(=O)CNC(=O)[C@@H](NC(=O)[C@H](C)NC(=O)[C@H](Cc1c[nH]c2ccccc12)NC(=O)[C@H](Cc1c[nH]cn1)NC(=O)[C@H](CC(N)=O)NC(=O)CNC(=O)[C@H](CCCNC(=N)N)NC(=O)[C@@H]1CCCN1C(=O)[C@H](Cc1ccc(O)cc1)NC(=O)[C@H](CCSC)NC(=O)[C@H](CCCCN)NC(=O)[C@@H](NC(=O)[C@H](CC(C)C)NC(=O)[C@@H](NC(=O)[C@@H](NC(=O)CNC(=O)CNC(=O)CNC(=O)[C@H](C)NC(=O)[C@@H]1CCCN1C(=O)[C@H](CC(C)C)NC(=O)[C@@H]1CCCN1C(=O)[C@@H](N)C(C)C)[C@@H](C)O)C(C)C)[C@@H](C)O)C(C)C)C(N)=O` [GRP, gastrin releasing peptide], in experiment [3], the Colony number is 41 ± 5^aa.
For the compound `CC(=O)N[C@@H](CS)C(=O)O` [N-acetylcysteine], in experiment [1] (5 mM, 100 nM BA1), the “Inhibition of the increase” value is given as “reversed”.
With `CNC(=O)[C@H](Cc1c[nH]c2ccccc12)NC(=O)[C@@H](CC(=O)NO)CC(C)C` [GM6001], the “Inhibition of the increase” value in experiment [1] (10 μM, 100 nM BA1) is “inhibited”.
On to `COc1cc2ncnc(Nc3ccc(F)c(Cl)c3)c2cc1OCCCN1CCOCC1` [Gefitinib, gefitinib], for which the “Effect on colony number” value in [3] (gefitinib dose-response, exogenous BA1 not added, Fig. 1B) is “reduced colony number in a dose-dependent manner”. Besides, in experiment [4] (30 μg/ml, 16 hours, MTT, mean ± S.E.), the “% Growth Balb/3T3-BRS-3” value came to 41 ± 6 %. The compound further gave a pIC50 in experiment [5] below 5.70. Further, the “% Growth Balb/3T3” value in experiment [6] is reported as 31 ± 4 %.
In the case of `COc1cc2ncnc(Nc3cccc(Cl)c3)c2cc1OC` [AG1478], the “Inhibition of BA1-induced ERK tyrosine phosphorylation” value in [7] was “blocked”. Moreover, the “Inhibition of the increase” value in experiment [1] (setting [10]) is given as “blocked”.
`C[C@@](Cc1c[nH]c2ccccc12)(NC(=O)Nc1ccc([N+](=O)[O-])cc1)C(=O)NCC1(c2ccccn2)CCCCC1` [PD168368]: the pIC50 in [8] is 9.30; in experiment [5] (read-out: IC50, inhibition of specific 125I-BA1 binding, NCI-H1299-BRS-3 cells, 37°C, mean ± S.E. of 4 determinations), below 5.70; in [9] (setting [11]) it was 6.67; in experiment [2] (setting [12]) it was below 5.00. Also, in experiment [3], the “Effect on NCI-H1299-BRS-3 cellular proliferation” value is recorded as “little effect”. The “Inhibition of BA1-induced ERK tyrosine phosphorylation” value in [7] was “not inhibited”.
With “Ac-Phe-Trp-Ala-His(γBzl)-Nip-Gly-Arg-NH2”, the pIC50 in experiment [9] (read-out: IC50, BB2R, ref 2, 28) is below 5.00; in experiment [9] (read-out: IC50, BB2R, ref 26, 27), 5.55.
Take `COc1cccc(-c2cc(=O)c3ccccc3o2)c1N` [PD98059]: the Effect on growth entry in experiment [4] (10 μM, all cells tested, preliminary unpublished data) is reported as “little effect”. Also, the “Inhibition of BA1-induced ERK tyrosine phosphorylation” value in [7] was “reversed”. Besides, in [1] (setting [10]), the “Inhibition of the increase” value is “no effect”.
For `CC(C)(C)n1nc(-c2ccc(Cl)cc2)c2c(N)ncnc21` [PP2], the “Inhibition of the increase” value in experiment [1] (10 μM, 100 nM BA1) is recorded as “inhibited”.
On to `CC(C)[C@H](NC(=O)[C@H](C)NC(=O)[C@H](Cc1c[nH]c2ccccc12)NC(=O)[C@H](Cc1c[nH]cn1)NC(=O)CCc1ccccc1)C(=O)N[C@H](C)C(=O)N[C@@H](Cc1c[nH]cn1)C(=O)N1CCC[C@@H]1CN[C@@H](Cc1ccccc1)C(N)=O` [BW2258U89] (Hydrocinnamoyl-HWAV[dA]H-{dProψ(CH2NH)PheNH2}; N-terminus and C-terminus assumed), for which the results for the pIC50 in [8], in [9] (setting [11]) and in [2] (setting [12]) were 5.31, 9.70 and 5.17, respectively. Moreover, the “Effect on NCI-H1299-BRS-3 cellular proliferation” value in experiment [3] is “little effect”. Besides, the “Inhibition of BA1-induced ERK tyrosine phosphorylation” value in experiment [7] was “not inhibited”.
Turning to `O=S(=O)(O)c1cc(O)c(O)c(S(=O)(=O)O)c1` [Tiron], the “Inhibition of the increase” value in [1] (5 mM, 100 nM BA1) is on record as “reversed”.
Take `CCCC[C@H](NC(=O)[C@H](Cc1ccccc1)NC(=O)[C@H](Cc1c[nH]cn1)NC(=O)C[C@@H](NC(=O)[C@@H](NC(=O)[C@H](C)NC(=O)[C@H](Cc1c[nH]c2ccccc12)NC(=O)[C@H](CCC(N)=O)NC(=O)[C@H](N)Cc1ccc(O)cc1)C(C)C)c1ccc(Cl)cc1)C(N)=O` [BA3, (DTyr^6, R-Apa^11,4-Cl,Phe^13, Nle^14)bombesin^6-14] (H-[dY]QWAV[X1]HF[Nle]-NH2; N-terminus and C-terminus assumed): in [1] (100 nM, NCI-H1299-BRS-3 cells), the “EGFR tyrosine phosphorylation (transactivation)” value is reported as “increased”. In experiment [2], the “Selectivity for hBRS-3 over hNMBR or hGRPR” value is recorded as “over 60 fold”.
On to `CSCC[C@H](NC(=O)[C@H](Cc1ccccc1)NC(=O)[C@H](Cc1c[nH]cn1)NC(=O)CNC(=O)[C@@H](NC(=O)[C@H](C)NC(=O)[C@H](Cc1c[nH]c2ccccc12)NC(=O)[C@H](CC(C)C)NC(=O)[C@H](CC(N)=O)NC(=O)CN)[C@@H](C)O)C(N)=O` [NMB, neuromedin B], for which the Colony number in [3] is recorded as 46 ± 5^a. Besides, the pIC50 in experiment [5] was below 5.70.
